Measured values published in ChEMBL document CHEMBL1149098, “Design, synthesis, and evaluation of novel thienopyrrolizinones as antitubulin agents” (J Med Chem, 2004).
Values belong to the compound of their own block, whether it stands above or below them.

Assays:
L1210 [1] = experiment: In vitro antiproliferative activity against L1210 cell line, activity expressed as growth inhibition; format: functional; settings: Mus musculus
How it was run: (§1)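 MTT proliferation assay. Adherent cells trypsinized and seeded at densities keeping controls in exponential growth. Drug exposure for four doubling times, at most 7 days. MTT (5 mg/mL stock) added for 4 h at 37 °C, formazan dissolved in DMSO, OD read at 540 nm. % growth from treated/control OD, tri- or hexaplicates averaged against log concentration. GI50 from linear regression on the linear zone.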

L1210 [2] = experiment: Compound was tested for percentage of L1210 cells accumulated in the G2 + M + 8N phase of the cell cycle at 50 uM; format: functional, Mus musculus
How it was run: (§2)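 Flow cytometry of L1210 cells (2.5×10^5/mL) exposed to drug for 21 h (about two doubling times). Cells fixed in 70% ethanol, washed twice in PBS, then 30 min in PBS with 100 µg/mL RNAse and 25 µg/mL propidium iodide. 10 000 cells counted per sample. Reported as % of cells in G2 + M + 8N.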

CCRF-CEM = experiment: Cytotoxicity against human leukemia CCRF-CEM cell line; format: functional
NCI-H522 = experiment: Cytotoxicity against human NSCL NCI-H522 cell line; format: functional
MDA-N = experiment: Cytotoxicity against human breast MDA-N cell line; format: functional
SW-620 = experiment: Cytotoxicity against human colon SW-620 cell line; format: functional
PC-3 = experiment: Cytotoxicity against human prostate PC-3 cell line; format: functional
M14 [3] = experiment: Cytotoxicity against human melanoma M-14 cell line; format: functional
RXF 393 = experiment: Cytotoxicity against human renal XF-393 cell line; format: functional
M14 [4] = experiment: Cytotoxicity against human melanoma M-14 cell line from the NCI 60 tumoral cell line panel; format: functional
Homo sapiens [5] = species on record: Homo sapiens; experiment: Compound was evaluated for anticancer activity in the hollow fiber assay, activity expressed as total score; format: functional
How it was run: (§3)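 Mouse hollow-fiber model: PVDF fibres holding 12 human tumour cell lines implanted ip and sc. Drug in 10% DMSO in saline/Tween-80, given ip once daily for four doses at each of two dose levels, triplicate. Fibres collected the day after the last dose for viable cell mass. Each ≥50% reduction versus vehicle controls scores 2, summed per site.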

Homo sapiens [6] = experiment: Compound was evaluated for anticancer activity in the hollow fiber assay, activity expressed as ip score; format: functional; how it was run: as §3
Homo sapiens [7] = experiment: Compound was evaluated for anticancer activity in the hollow fiber assay, activity expressed as sc score; format: functional; how it was run: as §3
Mus musculus [8] = experiment: In vivo anticancer activity against an ip P388 murine model after intraperitoneal administration of 50 mg/kg compound; format: functional
How it was run: (§4)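 Female B6D2F1 mice, 4–6 weeks old, 20–22 g, inoculated ip with 10^6 P388 leukemia cells. Single ip or iv injection on day 1 at the listed dose (range 25–400 mg/kg). BCNU run as internal reference. Median survival of treated versus control mice gives T/C (%). Activity threshold set at T/C 125%.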

Mus musculus [9] = experiment: In vivo anticancer activity against an ip P388 murine model after intraperitoneal administration of 100 mg/kg compound; format: functional; how it was run: as §4
HT-29 = experiment: In vitro antiproliferative activity against HT-29 cell line; format: functional, Mus musculus; settings: Homo sapiens; how it was run: as §1
Mus musculus [10] = experiment: In vivo anticancer activity against an ip P388 murine model after intravenous administration of 50 mg/kg compound; format: functional; how it was run: as §4
L1210 [11] = experiment: Compound was tested for percentage of L1210 cells accumulated in the G2 + M + 8N phase of the cell cycle at 0.5 uM; format: functional, Mus musculus; how it was run: as §2
Mus musculus [12] = experiment: In vivo anticancer activity against an ip P388 murine model after intraperitoneal administration of 200 mg/kg compound; format: functional; how it was run: as §4
A2780 = experiment: In vitro antiproliferative activity against A2780 cell line; format: functional, Mus musculus; settings: Homo sapiens; how it was run: as §1
Mus musculus [13] = experiment: In vivo anticancer activity against an ip P388 murine model after intravenous administration of 400 mg/kg compound; format: functional; how it was run: as §4
[14] = Inhibitory concentration against calf microtubule polymerization; format: functional, Bos taurus
How it was run: (§5)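 Calf brain tubulin purified by three assembly–disassembly cycles, about 2–3 mg/mL in 0.1 M MES, 0.5 mM MgCl2, 2 mM EGTA, 1 mM GTP, pH 6.6. Assembly followed continuously by turbidimetry at 37 °C. IC50 is the concentration halving the maximum assembly rate of drug-free tubulin. Deoxypodophyllotoxin measured the same day as reference.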

Mus musculus [15] = experiment: In vivo anticancer activity against an ip P388 murine model after intraperitoneal administration of 25 mg/kg compound; format: functional; how it was run: as §4
L1210 [16] = experiment: In vitro antiproliferative activity against L1210 cell line; format: functional; settings: Mus musculus; how it was run: as §1
Tubulin = Tubulin (Bos taurus, UniProt Q6B856+Q862L2+Q862F3); experiment: Inhibitory concentration against calf tubulin polymerization; format: protein assay; how it was run: as §5
B16 = experiment: In vitro antiproliferative activity against B16 cell line; format: functional; settings: Mus musculus; how it was run: as §1
KB = experiment: In vitro antiproliferative activity against KBA1 cell line; format: functional, Mus musculus; settings: Homo sapiens; how it was run: as §1
OVCAR-3 = experiment: In vitro antiproliferative activity against OVCAR-3 cell line; format: functional, Mus musculus; settings: Homo sapiens; how it was run: as §1
LS174T = experiment: In vitro antiproliferative activity against LS174T cell line; format: functional, Mus musculus; settings: Homo sapiens; how it was run: as §1
Mus musculus [17] = experiment: In vivo anticancer activity against an ip P388 murine model after intravenous administration of 100 mg/kg compound; format: functional; how it was run: as §4
A549 = experiment: In vitro antiproliferative activity against A549 cell line; format: functional, Mus musculus; settings: Homo sapiens; how it was run: as §1
DU-145 = experiment: In vitro antiproliferative activity against DU145 cell line; format: functional, Mus musculus; settings: Homo sapiens; how it was run: as §1
Mus musculus [18] = experiment: In vivo anticancer activity against an ip P388 murine model after intravenous administration of 200 mg/kg compound; format: functional; how it was run: as §4
Mus musculus [19] = experiment: In vivo anticancer activity against an ip P388 murine model after intravenous administration of 25 mg/kg compound; format: functional; how it was run: as §4
P388 = experiment: In vitro antiproliferative activity against P388 cell line; format: functional; settings: Mus musculus; how it was run: as §1
Mus musculus [20] = experiment: In vivo anticancer activity against an ip P388 murine model after intraperitoneal administration of 400 mg/kg compound; format: functional; how it was run: as §4

GI50 (L1210 [1]): 29 µM
SMILES: O=C1c2scc(-c3cccc(O)c3)c2-n2cccc21

GI50 (L1210 [1]): 18.9 µM
SMILES: COc1ccccc1-c1csc2c1-n1cccc1C2=O
Cells (L1210 [2]): 75%

GI50 (L1210 [1]): 30.1 µM
SMILES: O=C1c2scc(-c3ccc(O)cc3)c2-n2cccc21

GI50 (L1210 [1]): 8.8 µM
SMILES: Oc1ccc(-c2csc3nc(O)c4cccn4c23)cc1O

GI50 (L1210 [1]): 3.7 µM
SMILES: O=C1c2scc(-c3ccccc3O)c2-n2cccc21

GI50 (L1210 [1]): 4.2 µM
SMILES: O=C1c2scc(-c3ccc4c(c3)OCO4)c2-n2cccc21

GI50 (L1210 [1]): 4.9 µM
SMILES: COc1ccc(-c2csc3c2-n2cccc2C3O)cc1 (stereo unspecified)

GI50 (L1210 [1]): 8 µM
SMILES: COc1cc(-c2csc3c2-n2cccc2C3=O)ccc1O

GI50 (L1210 [1]): 0.19 µM
SMILES: COc1ccc(-c2csc3c2-n2cccc2C3=O)cc1
GI50 (CCRF-CEM): 0.0316 µM
Activity (Homo sapiens [5]): 16
Activity (Homo sapiens [6]): 16
GI50 (NCI-H522): 0.0158 µM
Activity (Homo sapiens [7]): 0
GI50 (MDA-N): 0.0126 µM
GI50 (SW-620): 0.0251 µM
GI50 (PC-3): 0.0398 µM
GI50 (M14 [3]): 0.0316 µM
GI50 (RXF 393): 0.0631 µM

GI50 (L1210 [1]): 9.4 µM
SMILES: COc1ccc(-c2cc3c(s2)C(=O)c2cccn2-3)cc1

GI50 (L1210 [1]): 12 µM
SMILES: O=C1c2scc(-c3ccc(O)c(O)c3O)c2-n2cccc21

GI50 (L1210 [1]): 11.8 µM
SMILES: COc1ccc(-c2c[nH]c3c2-n2cccc2C3=O)cc1OC

GI50 (L1210 [1]): 11.7 µM
IC50 (Tubulin): 19 µM
SMILES: COc1ccc(-c2csc3c2-n2cccc2C3=O)cc1OC

GI50 (L1210 [1]): 85 µM
SMILES: O=C1c2sccc2-n2cccc21

GI50 (L1210 [1]): 0.28 µM
IC50 (Tubulin): 21 µM
SMILES: O=C1c2scc(-c3ccc(O)c(O)c3)c2-n2cccc21
T/C (Mus musculus [8]): 118%
T/C (Mus musculus [9]): 134%
T/C (Mus musculus [10]): 101%
T/C (Mus musculus [12]): 133%
T/C (Mus musculus [13]): 21%
T/C (Mus musculus [15]): 111%
T/C (Mus musculus [17]): 105%
T/C (Mus musculus [18]): 103%
T/C (Mus musculus [19]): 95%
T/C (Mus musculus [20]): 149%

GI50 (L1210 [1]): 27.6 µM
SMILES: O=C1c2cccc(-c3ccco3)c2-n2cccc21

GI50 (L1210 [1]): 3.9 µM
SMILES: COc1ccc(-c2csc3c2-n2cccc2/C3=N/OCCCN(C)C)cc1

GI50 (L1210 [1]): 5.2 µM
SMILES: COc1cccc(-c2csc3c2-n2cccc2C3=O)c1

GI50 (L1210 [1]): > 100 µM
SMILES: Cc1csc2c1-n1cccc1C2=O

GI50 (L1210 [1]): 72.2 µM
SMILES: COc1ccc(-c2cccc3c2-n2cccc2C3=O)cc1OC

GI50 (L1210 [1]): 24.1 µM
SMILES: COc1cc(-c2csc3c2-n2cccc2C3=O)ccc1OCc1ccccc1

Second part, the compound before the results:

SMILES: COc1ccc(-c2csc3c2-n2cccc2/C3=N/O)cc1
GI50 (L1210 [1]): 34.3 µM

SMILES: COc1ccc(-c2csc3c2-n2cccc2C3=O)c(OC)c1OC
GI50 (L1210 [1]): 36.4 µM

SMILES: COc1ccc(-c2cccc3c2-n2cccc2C3=O)cc1
GI50 (L1210 [1]): 3 µM

SMILES: O=C1c2scc(-c3ccc(F)cc3)c2-n2cccc21
GI50 (CCRF-CEM): 31.6 µM
GI50 (NCI-H522): 15.8 µM
GI50 (MDA-N): 7.94 µM
GI50 (SW-620): 25.1 µM
GI50 (PC-3): 31.6 µM
GI50 (M14 [3]): 31.6 µM
GI50 (RXF 393): 25.1 µM

SMILES: CCCOc1ccc(-c2csc3c2-n2cccc2C3=O)cc1
GI50 (L1210 [1]): 28.1 µM

SMILES: COc1ccc(-c2csc3nc(O)c4cccn4c23)cc1OC
GI50 (L1210 [1]): > 100 µM

SMILES: O=C1c2scc(-c3ccc(Cl)cc3)c2-n2cccc21
GI50 (CCRF-CEM): 100 µM
GI50 (NCI-H522): 3.16 µM
GI50 (MDA-N): 7.94 µM
GI50 (M14 [4]): 50.1 µM
GI50 (SW-620): 100 µM
GI50 (PC-3): 100 µM
GI50 (RXF 393): 100 µM

SMILES: CC(C)Oc1ccc(-c2csc3c2-n2cccc2C3=O)cc1
GI50 (L1210 [1]): 12.2 µM

SMILES: COc1ccc(-c2coc3c2-n2cccc2C3=O)cc1OC
GI50 (L1210 [1]): 24.2 µM

SMILES: CCCCOc1ccc(-c2csc3c2-n2cccc2C3=O)cc1
GI50 (L1210 [1]): 29.6 µM

SMILES: COc1ccc(-c2csc3c2-n2cccc2C3=O)cc1OCc1ccccc1
GI50 (L1210 [1]): 5.4 µM

SMILES: O=C1c2cccc(-c3cccs3)c2-n2cccc21
GI50 (L1210 [1]): 71.9 µM

SMILES: COc1ccc(-c2csc3c2-n2cccc2C3=O)cc1O
GI50 (L1210 [1]): 0.015 µM
T/C (Mus musculus [8]): 116%
T/C (Mus musculus [9]): 121%
GI50 (HT-29): 0.713 µM
T/C (Mus musculus [10]): 104%
Cells (L1210 [11]): 86%
T/C (Mus musculus [12]): 117%
GI50 (A2780): 0.04 µM
T/C (Mus musculus [13]): 19%
IC50 [14]: 2.9 µM
T/C (Mus musculus [15]): 108%
GI50 (L1210 [16]): 0.015 µM
IC50 (Tubulin): 2.9 µM
GI50 (B16): 0.023 µM
GI50 (KB): 0.015 µM
GI50 (OVCAR-3): 0.031 µM
GI50 (LS174T): 0.887 µM
T/C (Mus musculus [17]): 102%
GI50 (A549): 0.045 µM
GI50 (DU-145): 0.043 µM
T/C (Mus musculus [18]): 103%
T/C (Mus musculus [19]): 102%
GI50 (P388): 0.021 µM
T/C (Mus musculus [20]): 121%

SMILES: COc1ccc(C2CC(=O)c3cccn32)cc1O (stereo unspecified)
GI50 (L1210 [1]): 25 µM

SMILES: O=C1c2scc(-c3ccccc3)c2-n2cccc21
GI50 (CCRF-CEM): 20 µM
GI50 (NCI-H522): 12.6 µM
GI50 (MDA-N): 15.8 µM
GI50 (SW-620): 15.8 µM
GI50 (PC-3): 12.6 µM
GI50 (M14 [3]): 20 µM
GI50 (RXF 393): 12.6 µM

SMILES: CCOc1ccc(-c2csc3c2-n2cccc2C3=O)cc1
GI50 (L1210 [1]): 0.43 µM
